Laboratory results from ChEMBL document CHEMBL2390856, “Carbon-11 N-methyl alkylation of L-368,899 and in vivo PET imaging investigations for neural oxytocin receptors” (Bioorg Med Chem Lett, 2013).

Experiments:
[1] = Oral bioavailability in rat; type: ADME, organism-based; conditions: in vivo
Oxytocin receptor [2] = target: T1, Oxytocin receptor (Rattus norvegicus, UniProt P70536); assay: Inhibition of rat uterus OT receptor
T1 sequence (P70536 whole entry): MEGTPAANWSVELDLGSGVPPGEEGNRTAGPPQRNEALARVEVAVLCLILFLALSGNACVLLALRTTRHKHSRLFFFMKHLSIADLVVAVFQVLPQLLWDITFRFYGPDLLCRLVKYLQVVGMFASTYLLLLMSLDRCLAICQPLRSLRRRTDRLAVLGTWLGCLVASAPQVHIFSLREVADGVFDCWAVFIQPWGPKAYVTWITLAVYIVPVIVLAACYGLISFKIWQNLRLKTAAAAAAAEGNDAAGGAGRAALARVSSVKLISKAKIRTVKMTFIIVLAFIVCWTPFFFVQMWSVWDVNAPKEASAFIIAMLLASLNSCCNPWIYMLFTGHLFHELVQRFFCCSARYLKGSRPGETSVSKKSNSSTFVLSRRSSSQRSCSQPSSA

Vasopressin V2 receptor [3] = target: Vasopressin V2 receptor (Rattus norvegicus, UniProt Q00788); assay: Inhibition of rat kidney V2 receptor
Vasopressin V2 receptor (Rattus norvegicus, UniProt Q00788), sequence (Q00788 whole entry): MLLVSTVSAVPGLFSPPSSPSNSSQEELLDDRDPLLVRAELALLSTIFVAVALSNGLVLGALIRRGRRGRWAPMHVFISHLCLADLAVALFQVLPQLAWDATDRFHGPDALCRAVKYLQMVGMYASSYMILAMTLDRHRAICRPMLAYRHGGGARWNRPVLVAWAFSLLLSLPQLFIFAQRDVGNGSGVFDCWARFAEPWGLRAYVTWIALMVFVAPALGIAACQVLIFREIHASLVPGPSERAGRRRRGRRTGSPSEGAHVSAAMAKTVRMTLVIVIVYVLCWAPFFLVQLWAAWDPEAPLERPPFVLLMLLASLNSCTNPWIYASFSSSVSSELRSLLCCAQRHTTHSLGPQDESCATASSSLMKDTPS

Vasopressin V1a receptor [4] = target: Vasopressin V1a receptor (Rattus norvegicus, UniProt P30560); assay: Inhibition of rat liver V1a receptor
Vasopressin V1a receptor (Rattus norvegicus, UniProt P30560), sequence (P30560 whole entry): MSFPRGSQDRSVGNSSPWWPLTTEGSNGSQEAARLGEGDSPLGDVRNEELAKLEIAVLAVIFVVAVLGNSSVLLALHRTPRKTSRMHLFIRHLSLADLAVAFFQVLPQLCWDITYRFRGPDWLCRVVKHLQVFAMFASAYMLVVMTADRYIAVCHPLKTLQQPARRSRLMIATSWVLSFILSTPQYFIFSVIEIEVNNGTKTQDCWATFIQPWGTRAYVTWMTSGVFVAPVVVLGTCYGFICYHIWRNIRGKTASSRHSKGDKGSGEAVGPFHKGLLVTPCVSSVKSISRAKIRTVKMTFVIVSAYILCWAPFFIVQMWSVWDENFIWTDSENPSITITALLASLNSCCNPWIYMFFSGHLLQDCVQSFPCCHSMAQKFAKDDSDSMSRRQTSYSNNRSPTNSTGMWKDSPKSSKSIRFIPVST

[5] = Oral bioavailability in dog; type: ADME, organism-based, Canis lupus familiaris; conditions: in vivo
Vasopressin V1a receptor [6] = target: Vasopressin V1a receptor (Homo sapiens, UniProt P37288); assay: Binding affinity to human liver V1A receptor
Vasopressin V1a receptor (Homo sapiens, UniProt P37288), sequence (P37288 whole entry): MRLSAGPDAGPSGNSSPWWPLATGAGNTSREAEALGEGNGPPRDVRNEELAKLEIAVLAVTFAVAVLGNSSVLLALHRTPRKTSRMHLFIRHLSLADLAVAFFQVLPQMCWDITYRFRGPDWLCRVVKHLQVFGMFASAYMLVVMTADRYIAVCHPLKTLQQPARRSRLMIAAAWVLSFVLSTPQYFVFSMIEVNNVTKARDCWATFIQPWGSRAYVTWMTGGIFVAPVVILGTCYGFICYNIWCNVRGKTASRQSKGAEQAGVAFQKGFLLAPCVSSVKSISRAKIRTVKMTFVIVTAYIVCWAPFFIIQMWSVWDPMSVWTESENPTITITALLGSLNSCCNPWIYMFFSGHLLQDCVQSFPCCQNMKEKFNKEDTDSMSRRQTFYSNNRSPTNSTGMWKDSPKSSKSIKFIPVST

Oxytocin receptor [7] = target: T2, Oxytocin receptor (Homo sapiens, UniProt P30559); assay: Binding affinity to human OT receptor
T2 sequence (P30559 whole entry): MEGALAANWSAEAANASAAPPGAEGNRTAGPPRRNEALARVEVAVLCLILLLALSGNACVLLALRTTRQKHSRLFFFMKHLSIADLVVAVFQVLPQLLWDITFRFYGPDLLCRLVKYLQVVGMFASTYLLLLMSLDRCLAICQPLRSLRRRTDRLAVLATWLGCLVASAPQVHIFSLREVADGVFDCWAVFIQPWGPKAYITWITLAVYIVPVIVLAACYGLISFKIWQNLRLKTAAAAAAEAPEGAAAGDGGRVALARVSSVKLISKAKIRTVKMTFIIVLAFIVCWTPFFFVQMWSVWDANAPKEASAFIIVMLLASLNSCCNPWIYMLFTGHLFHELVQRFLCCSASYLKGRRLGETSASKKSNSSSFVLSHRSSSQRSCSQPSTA
In short: (§1)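 Ki values in nM from human receptor binding assays run by the NIMH Psychoactive Drug Screening Program.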

Vasopressin V1b receptor = target: T3, Vasopressin V1b receptor (Homo sapiens, UniProt P47901); assay: Binding affinity to V1B receptor (unknown origin); in short: as §1
T3 sequence (P47901 whole entry): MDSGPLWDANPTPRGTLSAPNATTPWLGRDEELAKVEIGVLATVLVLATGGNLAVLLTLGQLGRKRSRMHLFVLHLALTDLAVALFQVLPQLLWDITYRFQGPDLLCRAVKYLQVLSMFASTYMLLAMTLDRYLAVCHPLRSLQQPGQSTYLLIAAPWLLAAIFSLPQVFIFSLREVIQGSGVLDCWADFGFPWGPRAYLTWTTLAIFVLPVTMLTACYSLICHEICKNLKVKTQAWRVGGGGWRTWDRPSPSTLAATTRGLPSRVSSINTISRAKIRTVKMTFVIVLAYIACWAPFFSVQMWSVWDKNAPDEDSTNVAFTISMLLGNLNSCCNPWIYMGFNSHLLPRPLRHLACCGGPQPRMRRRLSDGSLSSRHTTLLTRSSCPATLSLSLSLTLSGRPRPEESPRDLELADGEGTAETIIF

Vasopressin V2 receptor [8] = target: Vasopressin V2 receptor (Homo sapiens, UniProt P30518); assay: Binding affinity to human V2 receptor; in short: as §1
Vasopressin V2 receptor (Homo sapiens, UniProt P30518), sequence (P30518 whole entry): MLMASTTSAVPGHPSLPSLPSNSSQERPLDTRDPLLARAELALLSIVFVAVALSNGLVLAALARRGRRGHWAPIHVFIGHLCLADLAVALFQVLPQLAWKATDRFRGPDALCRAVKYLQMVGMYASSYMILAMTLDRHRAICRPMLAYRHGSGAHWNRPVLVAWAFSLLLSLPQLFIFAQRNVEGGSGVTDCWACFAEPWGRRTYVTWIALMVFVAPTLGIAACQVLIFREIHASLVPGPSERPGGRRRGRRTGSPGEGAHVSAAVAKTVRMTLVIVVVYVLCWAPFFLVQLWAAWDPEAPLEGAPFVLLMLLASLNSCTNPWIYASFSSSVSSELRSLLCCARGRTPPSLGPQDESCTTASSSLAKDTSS

[9] = Lipophilicity, log P of the compound at pH 7.4; type: physicochemical; conditions: buffer
[10] = Drug uptake in Sprague-Dawley rat amygdala at 500 uCi after 10 mins by PET imaging analysis; type: ADME, tissue-based; conditions: in vivo
Muscle tissue = assay: Drug uptake in Sprague-Dawley rat muscle at 500 uCi by PET imaging analysis in presence of ornithine vasotocin; type: ADME, tissue-based; conditions: in vivo
In short: (§2)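 Estradiol benzoate-primed Sprague-Dawley rats (10–12 μg sc in sesame oil, daily for 3 days). The peptide OT antagonist ornithine vasotocin (5 mg/kg) was injected 10 min before the radiotracer to block peripheral receptors. 500 μCi of tracer was injected 30 s into a 45 min emission scan.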

Brain [11] = assay: Drug uptake in Sprague-Dawley rat brain at 500 uCi by PET imaging analysis; type: ADME, tissue-based; conditions: in vivo
Hypothalamus = assay: Drug uptake in Sprague-Dawley rat hypothalamus at 500 uCi after 10 mins by PET imaging analysis; type: ADME, tissue-based; conditions: in vivo
[12] = Drug uptake in Sprague-Dawley rat pituitary gland at 500 uCi by PET imaging analysis in presence of ornithine vasotocin; type: ADME; conditions: in vivo; in short: as §2
[13] = Drug uptake in Sprague-Dawley rat pituitary gland at 500 uCi by PET imaging analysis; type: ADME, tissue-based; conditions: in vivo
[14] = Drug uptake in cynomolgus monkey muscle at 8.3 mCi, iv after 2 hrs by PET imaging analysis; type: ADME, organism-based, Macaca fascicularis, Muscle tissue; conditions: in vivo
In short: (§3)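 One male cynomolgus monkey (8.91 kg) given an 8.3 mCi iv bolus of radiotracer. PET scan for 2 h from injection, with images summed. Time-activity curves were derived for choroid plexus, muscle and whole brain.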

Brain [15] = assay: Drug uptake in cynomolgus monkey brain at 8.3 mCi, iv after 2 hrs by PET imaging analysis; type: ADME, organism-based, Macaca fascicularis; conditions: in vivo; in short: as §3
[16] = Drug uptake in cynomolgus monkey choroid plexus at 8.3 mCi, iv after 2 hrs by PET imaging analysis; type: ADME, organism-based, Macaca fascicularis; conditions: in vivo; in short: as §3
Brain [17] = assay: Drug uptake in Sprague-Dawley rat brain at 500 uCi after 10 mins by PET imaging analysis; type: ADME, tissue-based; conditions: in vivo
[18] = Drug uptake in Sprague-Dawley rat dorsal caudate nucleus at 500 uCi after 10 mins by PET imaging analysis; type: ADME, tissue-based; conditions: in vivo

With Cc1ccccc1N1CCN(S(=O)(=O)C[C@]23CC[C@H](C[C@@H]2NC(=O)[C@@H](N)CCS(C)(=O)=O)C3(C)C)CC1 the bioavailability [1] was 17%, the IC50 (Oxytocin receptor [2]) was 8.9 nM and the IC50 (Vasopressin V2 receptor [3]) was 570 nM. It also gave an IC50 (Vasopressin V1a receptor [4]) of 370 nM and a bioavailability [5] of 17%.

In the case of CN[C@@H](CCS(C)(=O)=O)C(=O)N[C@H]1C[C@H]2CC[C@]1(CS(=O)(=O)N1CCN(c3ccccc3C)CC1)C2(C)C, the Ki (Vasopressin V1a receptor [6]) is reported as 620 nM, the IC50 (Oxytocin receptor [2]) is reported as 9.2 nM and the Ki (Oxytocin receptor [7]) is reported as 5.2 nM. For the same molecule, the IC50 (Vasopressin V2 receptor [3]) was 350 nM, the Ki (Vasopressin V1b receptor) was 1300 nM and the IC50 (Vasopressin V1a receptor [4]) was 320 nM. For the same molecule, the Ki (Vasopressin V2 receptor [8]) was 181 nM.

With Cc1ccccc1N1CCN(S(=O)(=O)C[C@]23CC[C@H](C[C@@H]2NC(=O)[C@H](CCS(C)(=O)=O)N[11CH3])C3(C)C)CC1 the logD [9] was 2.62, the Drug uptake [10] was “Active” and the Drug uptake (Muscle tissue) was “Active”. For the same molecule, the Drug uptake (Brain [11]) was “Active”, the Drug uptake (Hypothalamus) was “Active” and the Drug uptake [12] was “Active”. The Drug uptake [13] was “Active”, the Drug uptake [14] was “Active” and the Drug uptake (Brain [15]) was “Not Active”. For the same molecule, the Drug uptake [16] was “Active”, the Drug uptake (Brain [17]) was “Active” and the Drug uptake [18] was “Active”.
